Results from ChEMBL document CHEMBL3244134, “Potential anticancer agents. 16. Methotrexate analogues with a modified peptide side chain” (J Med Chem, 1978).
Values joined by “and” are separate entries in the source; they are usually repeats but may differ in a detail not shown here. Equal values may be shown once.

Legend:
[1] = Toxicity in Wistar rat administered as single dose; type: organism-based; details: in vivo
How it was run: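 LD50 determined from single doses in Wistar rats, reported in mg/kg and mmol/kg.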

L1210 [2] = assay: Antitumor activity against mouse L1210 cells allografted in BDF1 mouse assessed as increase in life span at 23 mg/kg administered 7 times starting 24 hrs post challenge relative to control; type: functional; details: L1210, 24 h
How it was run: (§1)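 L1210 leukemia: BDF1 mice inoculated ip with 10⁶ leukemic cells. Treatment started 24 h after inoculation, given daily in aqueous solution at pH 8.0–8.4. Survival of treated mice compared with untreated controls, expressed as %ILS = (T/C − 1) × 100.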

L1210 [3] = assay: Antitumor activity against mouse L1210 cells allografted in BDF1 mouse assessed as increase in life span at 50 mg/kg administered 6 times starting 24 hrs post challenge relative to control; type: functional; details: L1210, 24 h; how it was run: as §1
L1210 [4] = assay: Antitumor activity against mouse L1210 cells allografted in BDF1 mouse assessed as increase in life span at 45 mg/kg administered 10 times starting 24 hrs post challenge relative to control; type: functional; details: L1210, 24 h; how it was run: as §1
W256 [5] = assay: Antitumor activity against […] 256 cells allografted in rat assessed as tumor growth inhibition at 40 mg/kg administered 9 times starting 7 days post challenge relative to control; details: W256, 7 days, read-out: TGI
L1210 [6] = assay: Antitumor activity against mouse L1210 cells allografted in BDF1 mouse assessed as increase in life span at 10 mg/kg administered 8 times starting 24 hrs post challenge relative to control; type: functional; details: L1210, 24 h
How it was run: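 BDF1 mice inoculated ip with 10⁶ L1210 leukemia cells; daily dosing in aqueous solution at pH 8.0–8.4 starting 24 h after inoculation. Increase in life span computed as %ILS = (T/C − 1) × 100.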

W256 [7] = assay: Antitumor activity against […] 256 cells allografted in rat assessed as tumor growth inhibition at 8 mg/kg administered 14 times starting 24 hrs post challenge relative to control; type: functional; details: W256, 24 h, read-out: TGI
L1210 [8] = assay: Antitumor activity against mouse L1210 cells allografted in BDF1 mouse assessed as increase in life span at 33 mg/kg administered 6 times starting 24 hrs post challenge relative to control; type: functional; details: L1210, 24 h; how it was run: as §1
L1210 [9] = assay: Antitumor activity against mouse L1210 cells allografted in BDF1 mouse assessed as increase in life span at 25 mg/kg administered 6 times starting 24 hrs post challenge relative to control; type: functional; details: L1210, 24 h; how it was run: as §1
L1210 [10] = assay: Antitumor activity against mouse L1210 cells allografted in BDF1 mouse assessed as increase in life span at 78 mg/kg administered 9 times starting 24 hrs post challenge relative to control; type: functional; details: L1210, 24 h; how it was run: as §1
W256 [11] = assay: Antitumor activity against rat Walker 256 cells allografted in rat assessed as tumor growth inhibition at 60 mg/kg administered 14 times starting 7 days post challenge relative to control; details: W256, 7 days, read-out: TGI
L1210 [12] = assay: Antitumor activity against mouse L1210 cells allografted in BDF1 mouse assessed as increase in life span at 20 mg/kg administered 7 times starting 24 hrs post challenge relative to control; type: functional; details: L1210, 24 h; how it was run: as §1
L1210 [13] = assay: Antitumor activity against mouse L1210 cells allografted in BDF1 mouse assessed as increase in life span at 90 mg/kg administered 9 times starting 24 hrs post challenge relative to control; type: functional; details: L1210, 24 h; how it was run: as §1

## CN(Cc1cnc2nc(N)nc(N)c2n1)c1ccc(C(=O)NCC(=O)O)cc1
[1]
  LD50: 250 mg/kg and 650 µmol/kg
L1210 [2]
  ILS at 23 mg/kg: 0%

## CN(CC(=O)O)C(=O)c1ccc(N(C)Cc2cnc3nc(N)nc(N)c3n2)cc1.O
[1]
  LD50: 400 mg/kg and 920 µmol/kg
L1210 [3]
  ILS at 50 mg/kg: 0%

## CN(Cc1cnc2nc(N)nc(N)c2n1)c1ccc(C(=O)N[C@@H](Cc2ccccc2)C(=O)O)cc1.O
[1]
  LD50: 500 mg/kg and 1020 µmol/kg
L1210 [4]
  ILS at 45 mg/kg: 14%
W256 [5]
  inhibition in vivo at 40 mg/kg: 58%

## CN(Cc1cnc2nc(N)nc(N)c2n1)c1ccc(C(=O)NCCCC(=O)O)cc1.O
[1]
  LD50: 106 mg/kg and 250 µmol/kg
L1210 [6]
  ILS at 10 mg/kg: 0%
W256 [7]
  inhibition in vivo at 8 mg/kg: 55%

## CC(NC(=O)c1ccc(N(C)Cc2cnc3nc(N)nc(N)c3n2)cc1)C(=O)O.O (stereo not given)
[1]
  LD50: 349 mg/kg and 810 µmol/kg
L1210 [8]
  ILS at 33 mg/kg: 0%

## CN(Cc1cnc2nc(N)nc(N)c2n1)c1ccc(C(=O)NCCC(=O)O)cc1.O
[1]
  LD50: 250 mg/kg and 580 µmol/kg
L1210 [9]
  ILS at 25 mg/kg: 19%

## CCC(NC(=O)c1ccc(N(C)Cc2cnc3nc(N)nc(N)c3n2)cc1)C(=O)O (stereo not given)
[1]
  LD50: 925 mg/kg and 2250 µmol/kg
L1210 [10]
  ILS at 78 mg/kg: 16%
W256 [11]
  inhibition in vivo at 60 mg/kg: 47%

## CC(C)C(NC(=O)c1ccc(N(C)Cc2cnc3nc(N)nc(N)c3n2)cc1)C(=O)O (stereo not given)
[1]
  LD50: 200 mg/kg and 470 µmol/kg
L1210 [12]
  ILS at 20 mg/kg: 0%

## CC(C)C[C@H](NC(=O)c1ccc(N(C)Cc2cnc3nc(N)nc(N)c3n2)cc1)C(=O)O
L1210 [13]
  ILS at 90 mg/kg: 24%
